Five compounds from ChEMBL document CHEMBL2429840, “The lignan (-)-hinokinin displays modulatory effects on human monoamine and GABA transporter activities” (J Nat Prod, 2013) can be followed below.

As a reminder, the IC50 is the concentration at which inhibition is half-maximal.

Activity calls are given as the source filed them. The rule behind the calls is not given here.

The target in data set [1] is T1, Sodium-dependent dopamine transporter (Homo sapiens, UniProt Q01959). Put plainly: Inhibition of human DAT expressed in MDCK cells using [3H]-dopamine as substrate after 10 mins by scintillation counting. In kind it is cell-based. In short, it runs like this: (§1)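 Transfected MDCK cells were washed with PBS-CM and preincubated 10 min at room temperature with compound (0.2–200 or 0.5–500 μM) or vehicle. Uptake of 50 nM radiolabeled substrate then ran for 10 min at room temperature, with RO 41-0960 added for dopamine. Naive MDCK background was subtracted. IC50 came from nonlinear regression of three independent assays run in triplicate.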

Data set [2] deals with Sodium-dependent serotonin transporter (Homo sapiens, UniProt P31645). As to the kind of experiment: Inhibition of human SERT expressed in MDCK cells using [3H]-serotonin as substrate after 10 mins by scintillation counting. Format: cell-based. The method in brief: as §1
Data set [3] deals with T2, Sodium-dependent noradrenaline transporter (Homo sapiens, UniProt P23975). Put plainly: Inhibition of human NET expressed in MDCK cells using [3H]-norepinephrine as substrate after 10 mins by scintillation counting. In kind it is cell-based. The method in brief:
as §1

Data set [4] deals with T3, Sodium- and chloride-dependent GABA transporter 1 (Homo sapiens, UniProt P30531). Put plainly: Inhibition of GAT-1 (unknown origin). The method in brief:
(§2)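 Transporter transiently expressed in COS-7 cells, with compound tested in dose–response (EAATs at 0.5–500 μM) against vehicle. Nonspecific uptake from empty-vector (pcDNA3) COS-7 sister cultures was subtracted. IC50 came from nonlinear regression of at least three independent experiments run in triplicate.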
Target sequence in this assay (P30531 whole entry, looked up): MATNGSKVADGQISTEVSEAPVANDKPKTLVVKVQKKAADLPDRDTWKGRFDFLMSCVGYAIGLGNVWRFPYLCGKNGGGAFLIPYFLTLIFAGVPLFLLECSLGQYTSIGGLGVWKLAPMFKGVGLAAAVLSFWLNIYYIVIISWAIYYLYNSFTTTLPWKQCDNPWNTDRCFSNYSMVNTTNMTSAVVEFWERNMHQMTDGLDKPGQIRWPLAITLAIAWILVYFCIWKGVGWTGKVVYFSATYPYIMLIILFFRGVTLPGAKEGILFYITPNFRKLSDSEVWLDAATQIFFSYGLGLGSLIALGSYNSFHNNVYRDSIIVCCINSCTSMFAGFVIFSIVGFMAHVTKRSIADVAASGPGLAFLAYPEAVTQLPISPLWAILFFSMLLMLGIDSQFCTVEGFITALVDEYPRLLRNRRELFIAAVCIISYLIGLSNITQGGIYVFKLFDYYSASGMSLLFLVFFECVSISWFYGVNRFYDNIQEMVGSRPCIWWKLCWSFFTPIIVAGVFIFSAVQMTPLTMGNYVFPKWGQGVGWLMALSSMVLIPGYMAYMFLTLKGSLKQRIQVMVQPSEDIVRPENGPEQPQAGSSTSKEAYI

The target of data set [5] is T2, Sodium-dependent noradrenaline transporter. As to the kind of experiment: Inhibition of human NET expressed in MDCK cells using [3H]-norepinephrine as substrate at 200 uM after 10 mins by scintillation counting. Format: cell-based.
The target in data set [6] is T1, Sodium-dependent dopamine transporter. As to the kind of experiment: Non-competitive inhibition of human DAT expressed in MDCK cells using [3H]-dopamine as substrate. In kind it is cell-based. In short, it runs like this: (§3)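 Cells were preincubated with or without 20 μM compound for 10 min at room temperature. Uptake then ran with eight concentrations of unlabeled/radiolabeled substrate mix, in triplicate. Dopamine (99.9%:0.1%, 45 nM–100 μM) was used in hDAT MDCK cells and GABA (99.95%:0.05%) in GAT-1 COS-7 cells. Nonspecific uptake was subtracted, Michaelis–Menten Vmax/KM were fitted, and n≥3 independent assays were analysed by paired t-test.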

Data set [7] concerns the target T3, Sodium- and chloride-dependent GABA transporter 1. Put plainly: Non-competitive inhibition of GAT-1 (unknown origin) expressed in african green monkey COS7 cells using [3H]-GABA as substrate. Format: cell-based. Particulars: COS-7. The method in brief: as §3
Target sequence in this assay (P30531 whole entry, looked up): as above
In data set [8] the target is T4, Excitatory amino acid transporter 3 (Homo sapiens, UniProt P43005).
T4 sequence (P43005 whole entry): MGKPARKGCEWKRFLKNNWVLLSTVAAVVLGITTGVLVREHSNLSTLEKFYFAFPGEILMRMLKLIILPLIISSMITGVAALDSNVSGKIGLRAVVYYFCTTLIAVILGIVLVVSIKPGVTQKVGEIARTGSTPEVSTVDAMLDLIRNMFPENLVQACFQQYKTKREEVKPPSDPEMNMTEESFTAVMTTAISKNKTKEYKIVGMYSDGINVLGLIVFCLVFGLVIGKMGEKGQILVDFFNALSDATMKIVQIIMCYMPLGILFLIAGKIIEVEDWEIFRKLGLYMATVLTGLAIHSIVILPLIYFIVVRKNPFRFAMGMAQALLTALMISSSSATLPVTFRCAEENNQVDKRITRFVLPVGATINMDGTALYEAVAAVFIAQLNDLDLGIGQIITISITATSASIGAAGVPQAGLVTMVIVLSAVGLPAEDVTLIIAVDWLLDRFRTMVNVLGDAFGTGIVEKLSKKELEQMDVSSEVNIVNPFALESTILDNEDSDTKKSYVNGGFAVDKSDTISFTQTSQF
Put plainly: Inhibition of EAAT3 (unknown origin) expressed in african green monkey COS7 cells using [3H]-glutamic acid as substrate after 10 mins by scintillation counting. Format: cell-based, COS-7. The method in brief: as §2

The target in data set [9] is T5, Sodium- and chloride-dependent glycine transporter 1 (Homo sapiens, UniProt P48067).
T5 sequence (P48067 whole entry): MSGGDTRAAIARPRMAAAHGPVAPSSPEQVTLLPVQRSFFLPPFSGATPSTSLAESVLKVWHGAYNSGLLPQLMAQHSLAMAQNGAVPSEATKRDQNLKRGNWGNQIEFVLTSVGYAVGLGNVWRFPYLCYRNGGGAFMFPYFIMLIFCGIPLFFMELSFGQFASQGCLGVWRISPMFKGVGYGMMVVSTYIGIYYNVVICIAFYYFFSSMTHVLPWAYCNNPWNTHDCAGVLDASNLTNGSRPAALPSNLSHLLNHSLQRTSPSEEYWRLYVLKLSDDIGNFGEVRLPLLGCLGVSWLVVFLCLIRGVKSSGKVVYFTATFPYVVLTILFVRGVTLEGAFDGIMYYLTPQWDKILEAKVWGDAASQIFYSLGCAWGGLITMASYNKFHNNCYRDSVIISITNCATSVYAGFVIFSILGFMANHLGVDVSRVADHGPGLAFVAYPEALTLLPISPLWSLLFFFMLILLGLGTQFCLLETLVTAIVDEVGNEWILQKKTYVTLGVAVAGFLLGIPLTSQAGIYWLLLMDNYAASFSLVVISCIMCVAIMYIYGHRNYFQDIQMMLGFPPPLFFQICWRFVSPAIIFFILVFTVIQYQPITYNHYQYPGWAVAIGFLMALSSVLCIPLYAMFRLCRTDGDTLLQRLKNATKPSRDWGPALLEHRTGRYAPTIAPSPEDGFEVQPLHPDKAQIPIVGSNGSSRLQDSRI
As to the kind of experiment: Inhibition of GlyT1 (unknown origin) expressed in MDCK cells using [3H]-glycine as substrate after 10 mins by scintillation counting. In kind it is cell-based. The method in brief: as §1

The target of data set [10] is T1, Sodium-dependent dopamine transporter. As to the kind of experiment: Activity at human DAT expressed in MDCK cells assessed as dopamine release at 0.5 to 500 uM after 10 mins using [3H]-dopamine pretreated for 1 hr before compound addition followed by wash out by reversed transport efflux assay. In kind it is cell-based. In short, it runs like this: (§4)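 Reverse-transport efflux of preloaded substrate: hDAT in MDCK GFP-hDAT cells, hNET and GAT-1 in transiently transfected COS-7 cells. Compound tested at 0.5–500 μM against vehicle (basal) release. Non-radiolabeled substrate served as the positive control for assay integrity.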

For data set [11], the target named is T3, Sodium- and chloride-dependent GABA transporter 1. Put plainly: Activity at GAT1 (unknown origin) expressed in african green monkey COS7 cells assessed as GABA release at 0.5 to 500 uM after 10 mins using [3H]-GABA pretreated for 1 hr before compound addition followed by wash out by reversed transport efflux assay. Format: cell-based. Particulars: COS-7. In short, it runs like this: as §4
Target sequence in this assay (P30531 whole entry, looked up): as the sequence (P30531 whole entry, looked up) above

For data set [12] the target is unchanged. Put plainly: Allosteric modulation of GAT-1 (unknown origin) expressed in african green monkey COS7 cells using [3H]-GABA as substrate at 20 uM. In kind it is cell-based. As to conditions: COS-7. The method in brief:
as §3
Target sequence in this assay (P30531 whole entry, looked up): as the sequence (P30531 whole entry, looked up) above

The target of data set [13] is T2, Sodium-dependent noradrenaline transporter. As to the kind of experiment: Activity at human NET expressed in african green monkey COS7 cells assessed as norepinephrine release at 0.5 to 500 uM after 10 mins using [3H]-norepinephrine pretreated for 1 hr before compound addition followed by wash out by reversed transport efflux assay. In kind it is cell-based. Particulars: COS-7. The method in brief: as §4

The target in data set [14] is Excitatory amino acid transporter 2 (Homo sapiens, UniProt P43004). As to the kind of experiment: Inhibition of EAAT2 (unknown origin) expressed in african green monkey COS7 cells using [3H]-glutamic acid as substrate after 10 mins by scintillation counting. Format: cell-based, COS-7. In short, it runs like this:
as §2

Data set [15] has as its target T3, Sodium- and chloride-dependent GABA transporter 1. As to the kind of experiment: Inhibition of GAT-1 (unknown origin) expressed in african green monkey COS7 cells using [3H]-GABA as substrate after 10 mins by scintillation counting. Format: cell-based, COS-7. In short, it runs like this:
as §2
Target sequence in this assay (P30531 whole entry): as the sequence (P30531 whole entry, looked up) above

For data set [16], the target named is T2, Sodium-dependent noradrenaline transporter. As to the kind of experiment: Non-competitive inhibition of human NET expressed in COS-7 cells using [3H]-norepinephrine as substrate.
Data set [17] in a line: Toxicity in Wistar rat peripheral blood micronucleus.
Data set [18] addresses Excitatory amino acid transporter 1 (Homo sapiens, UniProt P43003). As to the kind of experiment: Inhibition of EAAT1 (unknown origin) expressed in african green monkey COS7 cells using [3H]-glutamic acid as substrate after 10 mins by scintillation counting. Format: cell-based, COS-7. In short, it runs like this: as §2
The target in data set [19] is T6, Sodium- and chloride-dependent GABA transporter 3 (Homo sapiens, UniProt P48066).
T6 sequence (P48066 whole entry): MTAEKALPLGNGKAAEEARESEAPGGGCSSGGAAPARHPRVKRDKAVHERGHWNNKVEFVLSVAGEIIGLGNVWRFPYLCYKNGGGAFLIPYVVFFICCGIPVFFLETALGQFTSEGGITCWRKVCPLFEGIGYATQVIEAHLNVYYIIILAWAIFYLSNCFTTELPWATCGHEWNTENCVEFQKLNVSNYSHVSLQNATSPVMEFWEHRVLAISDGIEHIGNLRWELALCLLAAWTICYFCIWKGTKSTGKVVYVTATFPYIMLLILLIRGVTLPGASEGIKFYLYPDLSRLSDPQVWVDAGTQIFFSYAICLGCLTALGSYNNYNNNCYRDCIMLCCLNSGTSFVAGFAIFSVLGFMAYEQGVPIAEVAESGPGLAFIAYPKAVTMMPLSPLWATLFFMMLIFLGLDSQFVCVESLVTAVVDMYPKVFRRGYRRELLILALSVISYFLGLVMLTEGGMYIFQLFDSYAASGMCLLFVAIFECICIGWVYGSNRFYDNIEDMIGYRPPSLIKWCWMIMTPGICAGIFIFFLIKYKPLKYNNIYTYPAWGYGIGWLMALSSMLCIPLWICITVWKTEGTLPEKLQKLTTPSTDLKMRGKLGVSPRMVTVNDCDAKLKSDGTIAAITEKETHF
Put plainly: Inhibition of GAT-3 (unknown origin) expressed in african green monkey COS7 cells using [3H]-GABA as substrate after 10 mins by scintillation counting. In kind it is cell-based, COS-7. In short, it runs like this: as §2

T2 sequence (P23975 whole entry): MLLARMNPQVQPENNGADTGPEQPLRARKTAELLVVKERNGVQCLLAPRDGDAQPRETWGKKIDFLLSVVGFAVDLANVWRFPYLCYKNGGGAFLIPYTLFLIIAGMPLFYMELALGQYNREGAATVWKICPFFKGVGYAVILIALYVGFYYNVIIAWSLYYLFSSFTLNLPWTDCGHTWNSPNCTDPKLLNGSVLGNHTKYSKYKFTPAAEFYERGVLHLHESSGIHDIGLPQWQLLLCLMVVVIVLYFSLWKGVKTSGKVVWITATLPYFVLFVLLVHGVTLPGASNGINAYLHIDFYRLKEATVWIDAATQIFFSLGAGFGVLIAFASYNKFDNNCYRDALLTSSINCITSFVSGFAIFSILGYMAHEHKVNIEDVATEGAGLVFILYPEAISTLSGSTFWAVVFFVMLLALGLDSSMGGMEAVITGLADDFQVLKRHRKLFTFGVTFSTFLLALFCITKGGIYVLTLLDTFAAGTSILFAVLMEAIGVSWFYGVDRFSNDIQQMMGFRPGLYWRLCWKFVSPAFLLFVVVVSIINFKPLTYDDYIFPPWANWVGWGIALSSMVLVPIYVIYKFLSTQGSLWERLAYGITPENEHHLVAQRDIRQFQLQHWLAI
T1 sequence (Q01959 whole entry): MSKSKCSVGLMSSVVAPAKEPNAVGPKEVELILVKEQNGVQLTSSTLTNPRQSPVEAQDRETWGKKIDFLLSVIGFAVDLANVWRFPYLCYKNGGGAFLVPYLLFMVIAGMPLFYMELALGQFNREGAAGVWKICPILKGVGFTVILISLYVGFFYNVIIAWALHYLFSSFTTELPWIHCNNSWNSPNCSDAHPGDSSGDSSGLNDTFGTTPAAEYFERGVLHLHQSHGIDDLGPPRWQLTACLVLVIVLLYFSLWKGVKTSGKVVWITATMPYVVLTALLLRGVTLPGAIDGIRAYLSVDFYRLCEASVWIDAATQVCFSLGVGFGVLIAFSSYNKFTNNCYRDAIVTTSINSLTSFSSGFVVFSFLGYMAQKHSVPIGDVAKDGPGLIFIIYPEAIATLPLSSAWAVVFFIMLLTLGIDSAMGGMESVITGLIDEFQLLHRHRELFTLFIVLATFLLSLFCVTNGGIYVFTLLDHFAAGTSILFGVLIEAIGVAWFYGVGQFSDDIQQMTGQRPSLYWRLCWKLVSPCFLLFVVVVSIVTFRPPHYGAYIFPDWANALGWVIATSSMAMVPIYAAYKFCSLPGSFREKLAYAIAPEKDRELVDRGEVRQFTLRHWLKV
Chain of Sodium-dependent serotonin transporter (P31645 whole entry): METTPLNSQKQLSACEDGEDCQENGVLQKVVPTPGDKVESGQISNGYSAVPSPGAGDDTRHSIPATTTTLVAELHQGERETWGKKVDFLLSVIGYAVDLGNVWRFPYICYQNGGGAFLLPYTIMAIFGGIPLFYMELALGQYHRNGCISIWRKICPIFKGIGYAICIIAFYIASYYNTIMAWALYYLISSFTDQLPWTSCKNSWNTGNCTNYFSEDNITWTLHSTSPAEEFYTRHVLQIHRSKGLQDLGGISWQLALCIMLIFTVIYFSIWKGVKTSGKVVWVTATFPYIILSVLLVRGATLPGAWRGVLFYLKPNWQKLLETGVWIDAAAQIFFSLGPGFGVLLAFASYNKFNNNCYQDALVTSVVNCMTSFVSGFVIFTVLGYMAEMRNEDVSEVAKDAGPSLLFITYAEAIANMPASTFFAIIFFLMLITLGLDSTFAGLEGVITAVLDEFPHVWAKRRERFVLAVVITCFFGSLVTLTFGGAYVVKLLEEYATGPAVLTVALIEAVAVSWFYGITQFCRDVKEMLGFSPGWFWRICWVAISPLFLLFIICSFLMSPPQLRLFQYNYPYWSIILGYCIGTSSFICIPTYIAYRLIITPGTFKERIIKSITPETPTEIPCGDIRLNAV
Chain of Excitatory amino acid transporter 2 (P43004 whole entry): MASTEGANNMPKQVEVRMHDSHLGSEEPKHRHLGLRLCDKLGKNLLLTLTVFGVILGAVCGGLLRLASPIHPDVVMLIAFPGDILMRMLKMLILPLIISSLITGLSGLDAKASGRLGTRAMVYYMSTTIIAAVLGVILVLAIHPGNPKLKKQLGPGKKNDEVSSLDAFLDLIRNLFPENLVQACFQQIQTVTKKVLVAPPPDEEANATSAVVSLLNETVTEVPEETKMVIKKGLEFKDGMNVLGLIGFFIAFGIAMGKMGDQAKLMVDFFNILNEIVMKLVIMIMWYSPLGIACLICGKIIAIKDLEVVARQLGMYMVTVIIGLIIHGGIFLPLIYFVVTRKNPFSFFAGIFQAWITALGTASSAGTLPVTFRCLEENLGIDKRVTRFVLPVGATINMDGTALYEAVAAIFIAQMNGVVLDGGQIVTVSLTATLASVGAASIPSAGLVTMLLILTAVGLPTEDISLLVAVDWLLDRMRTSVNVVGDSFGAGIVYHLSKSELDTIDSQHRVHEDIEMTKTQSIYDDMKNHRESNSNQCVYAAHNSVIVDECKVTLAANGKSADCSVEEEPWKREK
Chain of Excitatory amino acid transporter 1 (P43003 whole entry): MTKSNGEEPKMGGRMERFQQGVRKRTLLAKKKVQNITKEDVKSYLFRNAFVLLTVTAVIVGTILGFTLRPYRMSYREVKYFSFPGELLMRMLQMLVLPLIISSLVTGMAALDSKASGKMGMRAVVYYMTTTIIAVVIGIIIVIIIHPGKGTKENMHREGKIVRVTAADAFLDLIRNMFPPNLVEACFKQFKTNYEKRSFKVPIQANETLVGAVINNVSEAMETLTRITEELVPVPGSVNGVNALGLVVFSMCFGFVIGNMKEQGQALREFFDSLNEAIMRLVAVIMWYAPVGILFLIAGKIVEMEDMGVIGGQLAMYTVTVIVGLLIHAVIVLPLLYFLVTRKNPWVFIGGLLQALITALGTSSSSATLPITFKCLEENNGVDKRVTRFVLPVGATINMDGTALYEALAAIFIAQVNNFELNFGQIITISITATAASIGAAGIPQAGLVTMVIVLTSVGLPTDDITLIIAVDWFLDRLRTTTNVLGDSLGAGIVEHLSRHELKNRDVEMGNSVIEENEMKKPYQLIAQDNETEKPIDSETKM

For the compound `O[C@H]1OC[C@H](Cc2ccc3c(c2)OCO3)[C@H]1Cc1ccc2c(c1)OCO2`, the IC50 was 12 µM in [1], more than 200 µM in data set [2] and more than 200 µM in data set [3]. The inhibition entry in data set [1] is “Dose-dependent effect”.
As to `O=C(O)C1=CCCN(CCOC(c2ccc(C(F)(F)F)cc2)c2ccc(C(F)(F)F)cc2)C1`, inhibition in data set [4] was half-maximal at 0.26 µM (IC50).
With `O=C(O)C1=CCCN(CCON=C(c2ccccc2)c2ccccc2)C1`, in data set [4], half-maximal inhibition (IC50) was put at 0.04 µM.
As for `COC1OC[C@@H](Cc2ccc3c(c2)OCO3)[C@@H]1Cc1ccc2c(c1)OCO2` (stereo partly drawn) [(-)-O-METHYLCUBEBIN], in data set [5], the inhibition entry is “inactive”. The IC50 in [1] was found to be 78.6 µM; in data set [2], 90.3 µM.
With `O=C1OC[C@H](Cc2ccc3c(c2)OCO3)[C@H]1Cc1ccc2c(c1)OCO2` [HINOKININ], the inhibition result in data set [6], in data set [7] and in data set [16] was “Active” throughout. In addition, the IC50 in data set [8] is more than 500 µM; in [1], 8.35 µM; in data set [9], more than 500 µM; in data set [2], 175 µM; in data set [3] it was 8.76 µM; in [14], more than 100 µM. The IC50 in data set [15] was 20.6 µM; in [18], more than 500 µM; in [19], more than 500 µM. Further, the inhibition entry in data set [1] is “Dose-dependent effect”. Moreover, the result in data set [10], in data set [11] and in data set [13] was inactive. In addition, the result in data set [12] was Active. Moreover, the Activity entry in data set [17] is on record as “Non-toxic”.
